Active and inactive are the calls of the source.

Experimental findings from ChEMBL document CHEMBL5712914, “Selective Janus Kinase 1 Inhibition Is a Promising Therapeutic Approach for Lupus Erythematosus Skin Lesions” (Front Immunol, 2020) are described below.

Data set [1] addresses T1, Tyrosine-protein kinase JAK3 (Homo sapiens, UniProt P52333).
T1 sequence (P52333 whole entry): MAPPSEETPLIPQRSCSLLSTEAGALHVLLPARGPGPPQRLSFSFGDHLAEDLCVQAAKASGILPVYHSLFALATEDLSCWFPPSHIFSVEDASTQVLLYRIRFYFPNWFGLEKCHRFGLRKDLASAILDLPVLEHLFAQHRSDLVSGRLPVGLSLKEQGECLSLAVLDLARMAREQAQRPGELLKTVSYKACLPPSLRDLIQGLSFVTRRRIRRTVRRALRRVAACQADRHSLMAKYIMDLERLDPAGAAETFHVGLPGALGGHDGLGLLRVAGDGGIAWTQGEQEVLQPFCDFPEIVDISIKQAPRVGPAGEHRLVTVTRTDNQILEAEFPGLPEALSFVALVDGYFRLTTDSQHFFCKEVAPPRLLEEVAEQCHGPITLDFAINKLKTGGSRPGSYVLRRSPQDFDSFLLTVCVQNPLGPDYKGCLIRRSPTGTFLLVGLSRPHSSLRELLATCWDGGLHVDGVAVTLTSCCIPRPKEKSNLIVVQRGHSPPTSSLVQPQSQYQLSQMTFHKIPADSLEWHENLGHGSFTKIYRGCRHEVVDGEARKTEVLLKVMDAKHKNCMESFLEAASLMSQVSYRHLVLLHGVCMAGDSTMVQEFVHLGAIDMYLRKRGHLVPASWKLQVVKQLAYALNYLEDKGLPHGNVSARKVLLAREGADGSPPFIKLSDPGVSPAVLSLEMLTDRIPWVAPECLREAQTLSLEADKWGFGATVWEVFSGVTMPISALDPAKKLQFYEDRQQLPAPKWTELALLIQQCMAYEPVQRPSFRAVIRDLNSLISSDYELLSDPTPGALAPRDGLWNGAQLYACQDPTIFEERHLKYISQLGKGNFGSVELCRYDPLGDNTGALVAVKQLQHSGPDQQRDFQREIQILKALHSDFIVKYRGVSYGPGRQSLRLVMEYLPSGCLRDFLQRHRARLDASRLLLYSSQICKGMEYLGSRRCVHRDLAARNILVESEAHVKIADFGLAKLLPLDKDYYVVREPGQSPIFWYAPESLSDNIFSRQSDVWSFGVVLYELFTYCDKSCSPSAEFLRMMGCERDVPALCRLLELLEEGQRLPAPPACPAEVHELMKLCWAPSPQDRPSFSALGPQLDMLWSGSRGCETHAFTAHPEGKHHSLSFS
The experiment in a line: Inhibition of JAK3 in endogenous nucleic acid-stimulated human HaCaT cells assessed as reduction in CXCL10 expression at 100 nM measured after 24 hrs by ELISA. In general terms: In an ELISA, binding on a coated surface is turned into a signal by an enzyme label.

Data set [2] concerns Mus musculus. As to the kind of experiment: Improvement in CLE-like skin lesions in 450 mJ/cm2 UV-irradiated lupus-prone TREX1-/- mouse model assessed as reduction in IRF9 gene expression in lesional skin at 1 % administered topically for 7 days relative to control. It is filed as functional, organism-based. The settings on record: time 7.0 day. An outline of the steps:
(§1)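 Lesional skin from TREX1–/– mice given the topical JAK1 inhibitor or placebo underwent gene expression analysis for IFN-associated genes. Differential expression was defined as a change greater than twofold with p < 0.05 by Welch's t-test against placebo.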

Data set [3] concerns Mus musculus. As to the kind of experiment: Improvement in CLE-like skin lesions in 450 mJ/cm2 UV-irradiated lupus-prone TREX1-/- mouse model assessed as reduction in CCL2 gene expression in lesional skin at 1 % administered topically for 7 days relative to control. It is filed as functional, organism-based. The settings on record: time 7.0 day. An outline of the steps:
as §1

The target of data set [4] is Tyrosine-protein kinase JAK1 (Homo sapiens) (UniProt P23458). As to the kind of experiment: Inhibition of JAK1 in endogenous nucleic acid-stimulated human HaCaT cells assessed as reduction in CXCL10 expression at 1 uM measured after 24 hrs by ELISA.
Target sequence in this assay (P23458 whole entry, looked up): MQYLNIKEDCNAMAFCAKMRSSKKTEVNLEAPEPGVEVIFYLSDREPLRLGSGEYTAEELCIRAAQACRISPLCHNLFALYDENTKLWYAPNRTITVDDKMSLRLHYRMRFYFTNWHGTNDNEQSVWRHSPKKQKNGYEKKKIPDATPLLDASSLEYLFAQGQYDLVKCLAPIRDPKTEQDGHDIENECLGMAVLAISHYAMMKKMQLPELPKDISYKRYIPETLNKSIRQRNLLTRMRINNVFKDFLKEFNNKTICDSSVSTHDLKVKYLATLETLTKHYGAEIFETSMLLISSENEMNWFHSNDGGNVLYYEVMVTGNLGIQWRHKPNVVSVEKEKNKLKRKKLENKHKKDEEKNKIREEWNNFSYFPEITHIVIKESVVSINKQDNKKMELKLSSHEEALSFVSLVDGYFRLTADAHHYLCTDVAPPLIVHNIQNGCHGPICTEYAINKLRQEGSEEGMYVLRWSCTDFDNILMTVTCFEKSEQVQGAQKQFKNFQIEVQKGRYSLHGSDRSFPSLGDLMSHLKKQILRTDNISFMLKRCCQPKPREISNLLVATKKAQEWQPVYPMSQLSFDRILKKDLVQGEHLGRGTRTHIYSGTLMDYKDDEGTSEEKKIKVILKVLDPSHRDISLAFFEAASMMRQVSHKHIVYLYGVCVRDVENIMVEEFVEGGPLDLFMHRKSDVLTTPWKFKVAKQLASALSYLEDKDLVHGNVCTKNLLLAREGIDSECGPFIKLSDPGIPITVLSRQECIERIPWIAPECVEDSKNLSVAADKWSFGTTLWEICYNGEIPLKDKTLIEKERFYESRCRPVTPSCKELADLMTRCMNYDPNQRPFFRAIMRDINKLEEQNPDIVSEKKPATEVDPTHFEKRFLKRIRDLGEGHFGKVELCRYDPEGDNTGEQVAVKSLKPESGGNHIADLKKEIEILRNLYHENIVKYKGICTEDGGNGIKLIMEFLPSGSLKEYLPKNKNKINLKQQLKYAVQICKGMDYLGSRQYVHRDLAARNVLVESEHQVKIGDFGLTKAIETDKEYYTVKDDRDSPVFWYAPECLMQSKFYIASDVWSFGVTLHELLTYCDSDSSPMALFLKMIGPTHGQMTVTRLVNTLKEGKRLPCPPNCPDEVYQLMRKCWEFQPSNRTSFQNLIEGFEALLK
Data set [5] has the same target. The experiment in a line: Inhibition of JAK1 in endogenous nucleic acid-stimulated NHEK cells assessed as decrease in BlyS gene expression at 1 uM relative to control. The class given is cell-based. Summed up: (§2)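 NHEK primary keratinocytes were stimulated with endogenous nucleic acids (eNA) and then treated with inhibitor at 1 μM final, 4 samples per condition. Gene expression was compared with untreated eNA-stimulated cells. Downregulation was defined as greater than twofold with p < 0.05 by Welch's t-test.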
Target sequence in this assay (P23458 whole entry): as the sequence (P23458 whole entry, looked up) above

Data set [6] has the same target. As to the kind of experiment: Inhibition of JAK1 in endogenous nucleic acid-stimulated NHEK cells assessed as decrease in Caspase 10 gene expression at 1 uM relative to control. The class given is cell-based. Summed up: as §2
Target sequence in this assay (P23458 whole entry): as the sequence (P23458 whole entry, looked up) above
The test system of data set [7] is Mus musculus. The experiment in a line: Improvement in CLE-like skin lesions in 450 mJ/cm2 UV-irradiated lupus-prone TREX1-/- mouse model assessed as reduction in induration at 1 % administered topically for 7 days measured on day 4 and 7 post-dose. To be noted: time 7.0 day. The class given is functional, organism-based. Summed up:
(§3)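 Topical treatment or placebo was given for 7 days, with n = 4 mice per group. Lesions were photographed daily and mice weighed every 2 days. Erythema, induration, scaling and lesion size were scored with the mouse-adapted revised CLASI (Mouse RCLASI) and reported as mean ± SEM.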

Data set [8] has as its system Mus musculus. As to the kind of experiment: Improvement in CLE-like skin lesions in 450 mJ/cm2 UV-irradiated lupus-prone TREX1-/- mouse model assessed as reduction in erythema at 1 % administered topically for 7 days measured on day 4 and 7 post-dose. The class given is functional, organism-based. To be noted: time 7.0 day. An outline of the steps: as §3
For data set [9], the system named is Mus musculus. The experiment in a line: Improvement in CLE-like skin lesions in 450 mJ/cm2 UV-irradiated lupus-prone TREX1-/- mouse model assessed as reduction in IFIT1 gene expression in lesional skin at 1 % administered topically for 7 days relative to control. It is filed as functional, organism-based. The settings on record: time 7.0 day. An outline of the steps:
as §1

Data set [10] relates to Mus musculus. The experiment in a line: Improvement in CLE-like skin lesions in 450 mJ/cm2 UV-irradiated lupus-prone TREX1-/- mouse model assessed as reduction in IRF1 gene expression in lesional skin at 1 % administered topically for 7 days relative to control. The settings on record: time 7.0 day. It is filed as functional, organism-based. Summed up: as §1
The test system of data set [11] is Mus musculus. As to the kind of experiment: Improvement in CLE-like skin lesions in 450 mJ/cm2 UV-irradiated lupus-prone TREX1-/- mouse model assessed as improvement in epidermal thickness at 1 % administered topically for 7 days by H and E staining based histological analysis. The class given is functional, organism-based. The settings on record: time 7.0 day.

For data set [12], the target named is Tyrosine-protein kinase JAK1 (Homo sapiens) (UniProt P23458). The experiment in a line: Inhibition of JAK1 in endogenous nucleic acid-stimulated NHEK cells assessed as decrease in CXCL10 gene expression at 1 uM relative to control. It is filed as cell-based. Summed up: as §2
Target sequence in this assay (P23458 whole entry): as the sequence (P23458 whole entry, looked up) above
For data set [13], the system named is Mus musculus. The experiment in a line: Improvement in CLE-like skin lesions in 450 mJ/cm2 UV-irradiated lupus-prone TREX1-/- mouse model assessed as reduction in IRF7 gene expression in lesional skin at 1 % administered topically for 7 days relative to control. To be noted: time 7.0 day. It is filed as functional, organism-based. An outline of the steps: as §1

Data set [14] has as its system Mus musculus. As to the kind of experiment: Improvement in CLE-like skin lesions in 450 mJ/cm2 UV-irradiated lupus-prone TREX1-/- mouse model assessed as reduction in IFITM3 gene expression in lesional skin at 1 % administered topically for 7 days relative to control. The class given is functional, organism-based. The settings on record: time 7.0 day. An outline of the steps: as §1

For data set [15], the target named is Tyrosine-protein kinase JAK1 (Homo sapiens) (UniProt P23458). The experiment in a line: Inhibition of JAK1 in endogenous nucleic acid-stimulated NHEK cells assessed as decrease in TRAIL gene expression at 1 uM relative to control. The class given is cell-based. Summed up: as §2
Target sequence in this assay (P23458 whole entry): as the sequence (P23458 whole entry, looked up) above
Data set [16] has the same target. The experiment in a line: Inhibition of JAK1 in endogenous nucleic acid-stimulated NHEK cells assessed as decrease in AIM2 gene expression at 1 uM relative to control. The class given is cell-based. Summed up:
as §2
Target sequence in this assay (P23458 whole entry): as the sequence (P23458 whole entry, looked up) above

The test system of data set [17] is Mus musculus. The experiment in a line: Improvement in CLE-like skin lesions in 450 mJ/cm2 UV-irradiated lupus-prone TREX1-/- mouse model assessed as reduction in CCL7 gene expression in lesional skin at 1 % administered topically for 7 days relative to control. The class given is functional, organism-based. The settings on record: time 7.0 day. Summed up:
as §1

The target in data set [18] is Tyrosine-protein kinase JAK1 (Homo sapiens) (UniProt P23458). As to the kind of experiment: Inhibition of JAK1 in endogenous nucleic acid-stimulated NHEK cells assessed as decrease in CXCL11 gene expression at 1 uM relative to control. It is filed as cell-based. An outline of the steps: as §2
Target sequence in this assay (P23458 whole entry): as the sequence (P23458 whole entry, looked up) above
In data set [19] the test system is Mus musculus. The experiment in a line: Improvement in CLE-like skin lesions in 450 mJ/cm2 UV-irradiated lupus-prone TREX1-/- mouse model assessed as reduction in scaling at 1 % administered topically for 7 days measured on day 4 and 7 post-dose. The settings on record: time 7.0 day. It is filed as functional, organism-based. An outline of the steps:
as §3

The subject of data set [20] is Mus musculus. The experiment in a line: Improvement in CLE-like skin lesions in 450 mJ/cm2 UV-irradiated lupus-prone TREX1-/- mouse model assessed as reduction in CXCL10 gene expression in lesional skin at 1 % administered topically for 7 days relative to control. It is filed as functional, organism-based. The settings on record: time 7.0 day. An outline of the steps:
as §1

For data set [21], the system named is Mus musculus. As to the kind of experiment: Improvement in CLE-like skin lesions in 450 mJ/cm2 UV-irradiated lupus-prone TREX1-/- mouse model assessed as reduction in lession size at 1 % administered topically for 7 days measured on day 4 and 7 post-dose. The class given is functional, organism-based. The settings on record: time 7.0 day. An outline of the steps:
as §3

The subject of data set [22] is Mus musculus. As to the kind of experiment: Improvement in CLE-like skin lesions in 450 mJ/cm2 UV-irradiated lupus-prone TREX1-/- mouse model assessed as reduction in CCL9 gene expression in lesional skin at 1 % administered topically for 7 days relative to control. To be noted: time 7.0 day. It is filed as functional, organism-based. Summed up: as §1
For data set [23], the system named is Mus musculus. The experiment in a line: Improvement in CLE-like skin lesions in 450 mJ/cm2 UV-irradiated lupus-prone TREX1-/- mouse model assessed as reduction in CXCL9 gene expression in lesional skin at 1 % administered topically for 7 days relative to control. The class given is functional, organism-based. To be noted: time 7.0 day. An outline of the steps: as §1

Data set [24] deals with Mus musculus. The experiment in a line: Improvement in CLE-like skin lesions in 450 mJ/cm2 UV-irradiated lupus-prone TREX1-/- mouse model assessed as improvement in infiltrating dermal immune cells at 1 % administered topically for 7 days by H and E staining based histological analysis. It is filed as functional, organism-based. To be noted: time 7.0 day. An outline of the steps: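 Lesional skin from the topically treated or placebo-treated groups was processed for H&E and anti-CD45 immunohistology and viewed at ×400. Dermal infiltrate was graded as a CD45 inflammation score. Values are mean ± SEM and were compared by Mann-Whitney U test.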

Data set [25] relates to Mus musculus. As to the kind of experiment: Improvement in CLE-like skin lesions in 450 mJ/cm2 UV-irradiated lupus-prone TREX1-/- mouse model assessed as reduction in CCL5 gene expression in lesional skin at 1 % administered topically for 7 days relative to control. The settings on record: time 7.0 day. The class given is functional, organism-based. Summed up:
as §1

Data set [26] deals with Tyrosine-protein kinase JAK1 (Homo sapiens) (UniProt P23458). As to the kind of experiment: Inhibition of JAK1 in endogenous nucleic acid-stimulated NHEK cells assessed as decrease in TREX1 gene expression at 1 uM relative to control. The class given is cell-based. Summed up:
as §2

Consider `CN(C)C(=O)/C(C#N)=C/c1ccc(-c2nc3cnc4[nH]ccc4c3n2C2CCCCC2)o1`, for which, in data set [1], the “inhibition (INH)” value is listed as “Not Active”.
In the case of `N#CCC1(n2cc(-c3ncnc4[nH]ccc34)cn2)CN(C2CCN(C(=O)c3ccnc(C(F)(F)F)c3F)CC2)C1` [ITACITINIB], the result in data set [2], in [3], in data set [7], in data set [8], in data set [9] and in data set [10] was Active. Besides, the outcome in [11], in [13], in data set [14], in [17], in [19] and in [20] was Active. Besides, the result in data set [21], in [22], in data set [23], in [24] and in data set [25] was Active. The “inhibition (INH)” value in data set [4] is listed as “Active”. The fold change (FC) in data set [5], in data set [6], in data set [12], in data set [15], in data set [16] and in data set [18] was > 2 in each case. Moreover, in [26], the fold change (FC) is > 2.
